In ChEMBL document CHEMBL2346559, “Optimization of benzoxazole-based inhibitors of Cryptosporidium parvum inosine 5'-monophosphate dehydrogenase” (J Med Chem, 2013):

How the values were obtained:
[1] = biological target: T1, Inosine-5'-monophosphate dehydrogenase (Cryptosporidium parvum) (UniProt Q8T6T2)
T1 sequence (whole entry): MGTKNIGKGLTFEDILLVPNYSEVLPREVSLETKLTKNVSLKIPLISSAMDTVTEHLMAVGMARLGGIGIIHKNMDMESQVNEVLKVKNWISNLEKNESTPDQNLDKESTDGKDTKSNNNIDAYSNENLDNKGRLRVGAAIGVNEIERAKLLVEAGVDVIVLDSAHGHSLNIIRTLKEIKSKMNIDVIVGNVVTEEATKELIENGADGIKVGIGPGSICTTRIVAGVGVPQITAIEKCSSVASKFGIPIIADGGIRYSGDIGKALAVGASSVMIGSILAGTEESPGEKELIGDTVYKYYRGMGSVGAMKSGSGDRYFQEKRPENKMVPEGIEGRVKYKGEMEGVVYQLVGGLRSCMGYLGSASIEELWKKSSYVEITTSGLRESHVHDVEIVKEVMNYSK

[2] = biological target: T2, Inosine-5'-monophosphate dehydrogenase (Cryptosporidium parvum, UniProt Q8T6T2); assay: Inhibition of Cryptosporidium parvum N-terminal His6-tagged IMPDH-mediated NADH production expressed in Escherichia coli BL21(DE3) preincubated for 5 mins prior to substrate addition by fluorescence assay
T2 sequence (Q8T6T2 whole entry): T1 sequence (whole entry)

Toxoplasma gondii = assay: Antiparasitic activity against transgenic Toxoplasma gondii expressing Cryptosporidium parvum IMPDH; format: functional, organism-based
Outline: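 Engineered T. gondii strain that depends on CpIMPDH for guanine nucleotide synthesis, run alongside the wild-type RH strain, whose native eukaryotic IMPDH also gauges host-cell cytotoxicity. Antiparasitic EC50 is the average of three independent determinations unless otherwise stated, with some values from two determinations.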

[3] = biological target: T1, Inosine-5'-monophosphate dehydrogenase (Cryptosporidium parvum); remark: listed apart in the source
[4] = biological target: Inosine-5'-monophosphate dehydrogenase 2 (Homo sapiens, UniProt P12268); assay: Inhibition of human IMPDH2
[5] = biological target: T2, Inosine-5'-monophosphate dehydrogenase; assay: Inhibition of Cryptosporidium parvum N-terminal His6-tagged IMPDH-mediated NADH production expressed in Escherichia coli BL21(DE3) preincubated for 5 mins prior to substrate addition by fluorescence assay in presence of BSA
Outline: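 Same CpIMPDH fluorescence assay (10 nM enzyme, 300 μM NAD, 150 μM IMP, pH 8.0 Tris buffer, 25 °C, 5 min inhibitor preincubation), run with 0.05% fatty-acid-free BSA added to gauge nonspecific protein binding. Quadruplicate points; IC50 averaged over three determinations.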

Liver [6] = assay: Half life in mouse liver microsomes by LC/MS/MS analysis in presence of NADPH; format: ADME, Microsome
Outline: (§1)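 Incubation with mouse liver microsomes at 37 °C, with and without NADPH. Percent of compound remaining measured at several time points; half-life from a fit to first-order decay.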

Liver [7] = assay: Half life in mouse liver microsomes by LC/MS/MS analysis; format: ADME, Microsome
Outline: as §1

Row | SMILES | Kis [1] | IC50 [2] | EC50 (Toxoplasma gondii) | Kis [3] | IC50 [4] | IC50 [5] | t1/2 (Liver [6]) | t1/2 (Liver [7])
1 | C[C@H](Oc1cccc2ccccc12)C(=O)Nc1ccc2oc(-c3cncs3)nc2c1 | 0.9 nM | 2.7 nM | 300 nM | 1.6 nM | > 5000 nM | 4 nM |  | 
2 | CC(Oc1ccc(Cl)cc1Cl)C(=O)Nc1ccc2oc(-c3ccncc3)nc2c1 (stereo not given) | 33 nM | 44 nM | 650 nM | 58 nM | > 5000 nM | 120 nM |  | 
3 | C[C@@H](C(=O)Nc1ccc2oc(-c3ccncc3)nc2c1)c1ccccc1 | 40 nM | 22.3 nM | 400 nM | 100 nM | > 5000 nM | 28 nM | 0.717 h | 2.17 h
